# Reference: ChEMBL document CHEMBL4382192, “Discovery of a potent dual ALK and EGFR T790M inhibitor” (Eur J Med Chem, 2017)
# How the values were obtained:
# [1] = Inhibition of EGFR/ALK L1152R mutant in human DFCI076 cells assessed as reduction in cell viability after 72 hrs by MTS assay; type: cell-based
# [2] = system: Tyrosine-protein kinase ABL1 (Homo sapiens), P00519 [F317L]; experiment: Binding affinity to human phosphorylated ABL1 F317L mutant (S229 to K512 residues) expressed in mammalian expression system assessed as residual binding level at 1 uM by Kinomescan method relative to control
# Method in brief: (§1)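 Kinome-wide selectivity panel run by the KINOMEscan method, with the test compound at a single concentration of 1 μM. Wild-type and mutant kinases were profiled in the same screen.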
# [3] = system: Tyrosine-protein kinase ABL1 (Homo sapiens), P00519 [T315I]; experiment: Binding affinity to human non-phosphorylated ABL1 T315I mutant (S229 to K512 residues) expressed in mammalian expression system assessed as residual binding level at 1 uM by Kinomescan method relative to control; method in brief: as §1
# [4] = target: Dual specificity tyrosine-phosphorylation-regulated kinase 1B (Homo sapiens) (UniProt Q9Y463); experiment: Binding affinity to wild-type human full length DYRK1B (M1 to S629 residues) expressed in bacterial expression system assessed as residual binding level at 1 uM by Kinomescan method relative to control
# [5] = target: Ephrin type-A receptor 7 (Homo sapiens) (UniProt Q15375); experiment: Binding affinity to wild-type human partial length EPHA7 (Y608 to S912 residues) expressed in bacterial expression system assessed as residual binding level at 1 uM by Kinomescan method relative to control
# [6] = target: Mitogen-activated protein kinase 1 (Homo sapiens) (UniProt P28482); experiment: Binding affinity to wild-type human full length ERK2 (M1 to S360 residues) expressed in bacterial expression system assessed as residual binding level at 1 uM by Kinomescan method relative to control
# Method in brief: (§2)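 Single-point kinome-wide KINOMEscan binding panel, test compound at 1 μM, run by the provider's standard protocol.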
# [7] = target: Mitogen-activated protein kinase 6 (Homo sapiens) (UniProt Q16659); experiment: Binding affinity to wild-type human partial length ERK3 (M1 to P413 residues) expressed in bacterial expression system assessed as residual binding level at 1 uM by Kinomescan method relative to control
# [8] = system: Receptor-type tyrosine-protein kinase FLT3 (Homo sapiens), P36888 [D835H]; experiment: Binding affinity to human partial length FLT3 D835H mutant (V592 to Y969 residues) expressed in bacterial expression system assessed as residual binding level at 1 uM by Kinomescan method relative to control; method in brief: as §1
# [9] = system: Receptor-type tyrosine-protein kinase FLT3 (Homo sapiens), P36888 [K663Q]; experiment: Binding affinity to human partial length FLT3 K663Q mutant (V592 to Y969 residues) expressed in bacterial expression system assessed as residual binding level at 1 uM by Kinomescan method relative to control; method in brief: as §1
# [10] = target: Tyrosine-protein kinase Lck (Homo sapiens) (UniProt P06239); experiment: Binding affinity to wild-type human partial length LCK (R207 to P509 residues) expressed in bacterial expression system assessed as residual binding level at 1 uM by Kinomescan method relative to control
# [11] = target: LIM domain kinase 2 (Homo sapiens) (UniProt P53671); experiment: Binding affinity to wild-type human full length LIMK2 (M1 to P638 residues) expressed in bacterial expression system assessed as residual binding level at 1 uM by Kinomescan method relative to control; method in brief: as §2
# [12] = target: Microtubule-associated serine/threonine-protein kinase 1 (Homo sapiens) (UniProt Q9Y2H9); experiment: Binding affinity to wild-type human partial length MAST1 (S346 to V730 residues) expressed in mammalian expression system assessed as residual binding level at 1 uM by Kinomescan method relative to control
# [13] = target: Tyrosine-protein kinase Mer (Homo sapiens) (UniProt Q12866); experiment: Binding affinity to wild-type human partial length MERTK (R557 to L884 residues) expressed in bacterial expression system assessed as residual binding level at 1 uM by Kinomescan method relative to control
# [14] = target: Myosin light chain kinase (Homo sapiens) (UniProt Q32MK0); experiment: Binding affinity to wild-type human partial length MLCK (D488 to K800 residues) expressed in bacterial expression system assessed as residual binding level at 1 uM by Kinomescan method relative to control
# [15] = target: Serine/threonine-protein kinase 4 (Homo sapiens) (UniProt Q13043); experiment: Binding affinity to wild-type human full length MST1 (M1 to F487 residues) expressed in bacterial expression system assessed as residual binding level at 1 uM by Kinomescan method relative to control; method in brief: as §2
# [16] = target: Serine/threonine-protein kinase 3 (Homo sapiens) (UniProt Q13188); experiment: Binding affinity to wild-type human partial length MST2 (D17 to E318 residues) expressed in bacterial expression system assessed as residual binding level at 1 uM by Kinomescan method relative to control
# [17] = target: Cyclin-dependent kinase 14 (Homo sapiens) (UniProt O94921); experiment: Binding affinity to wild-type human full length PFTK1 (M1 to H451 residues) expressed in bacterial expression system assessed as residual binding level at 1 uM by Kinomescan method relative to control; method in brief: as §2
# [18] = target: Serine/threonine-protein kinase pim-2 (Homo sapiens) (UniProt Q9P1W9); experiment: Binding affinity to wild-type human partial length PIM2 (M1 to E291 residues) expressed in bacterial expression system assessed as residual binding level at 1 uM by Kinomescan method relative to control
# [19] = target: Serine/threonine-protein kinase RIO2 (Homo sapiens) (UniProt Q9BVS4); experiment: Binding affinity to wild-type human partial length RIOK2 (M1 to D313 residues) expressed in mammalian expression system assessed as residual binding level at 1 uM by Kinomescan method relative to control
# [20] = target: SNF-related serine/threonine-protein kinase (Homo sapiens) (UniProt Q9NRH2); experiment: Binding affinity to wild-type human partial length SNRK (M1 to E339 residues) expressed in mammalian expression system assessed as residual binding level at 1 uM by Kinomescan method relative to control
# [21] = target: Serine/threonine-protein kinase tousled-like 2 (Homo sapiens) (UniProt Q86UE8); experiment: Binding affinity to wild-type human partial length TLK2 (E424 to N749 residues) expressed in bacterial expression system assessed as residual binding level at 1 uM by Kinomescan method relative to control
# [22] = target: Non-receptor tyrosine-protein kinase TNK1 (Homo sapiens) (UniProt Q13470); experiment: Binding affinity to wild-type human full length TNK1 (M1 to P661 residues) expressed in bacterial expression system assessed as residual binding level at 1 uM by Kinomescan method relative to control
# [23] = target: Serine/threonine-protein kinase WNK2 (Homo sapiens) (UniProt Q9Y3S1); experiment: Binding affinity to wild-type human partial length WNK2 (V47 to D482 residues) expressed in mammalian expression system assessed as residual binding level at 1 uM by Kinomescan method relative to control
# [24] = target: Serine/threonine-protein kinase 32C (Homo sapiens) (UniProt Q86UX6); experiment: Binding affinity to wild-type human partial length YANK3 (M68 to G486 residues) expressed in bacterial expression system assessed as residual binding level at 1 uM by Kinomescan method relative to control
# Chain of Serine/threonine-protein kinase 4 (Homo sapiens) (Q13043 whole entry, the tested form may be a part): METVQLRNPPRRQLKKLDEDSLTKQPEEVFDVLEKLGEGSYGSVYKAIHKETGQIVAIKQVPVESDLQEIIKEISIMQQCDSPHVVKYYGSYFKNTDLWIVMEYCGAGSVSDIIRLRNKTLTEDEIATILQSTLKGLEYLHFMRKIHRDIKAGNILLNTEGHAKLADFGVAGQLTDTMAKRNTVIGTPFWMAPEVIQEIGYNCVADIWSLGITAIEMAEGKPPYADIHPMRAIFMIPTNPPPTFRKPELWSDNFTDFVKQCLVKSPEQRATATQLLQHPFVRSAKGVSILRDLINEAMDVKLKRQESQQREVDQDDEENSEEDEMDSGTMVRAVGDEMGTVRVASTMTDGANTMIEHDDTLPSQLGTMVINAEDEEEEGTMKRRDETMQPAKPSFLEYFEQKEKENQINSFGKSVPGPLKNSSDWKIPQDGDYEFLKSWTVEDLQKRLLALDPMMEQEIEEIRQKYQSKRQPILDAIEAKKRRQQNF
# Chain of Tyrosine-protein kinase Mer (Homo sapiens) (Q12866 whole entry, the tested form may be a part): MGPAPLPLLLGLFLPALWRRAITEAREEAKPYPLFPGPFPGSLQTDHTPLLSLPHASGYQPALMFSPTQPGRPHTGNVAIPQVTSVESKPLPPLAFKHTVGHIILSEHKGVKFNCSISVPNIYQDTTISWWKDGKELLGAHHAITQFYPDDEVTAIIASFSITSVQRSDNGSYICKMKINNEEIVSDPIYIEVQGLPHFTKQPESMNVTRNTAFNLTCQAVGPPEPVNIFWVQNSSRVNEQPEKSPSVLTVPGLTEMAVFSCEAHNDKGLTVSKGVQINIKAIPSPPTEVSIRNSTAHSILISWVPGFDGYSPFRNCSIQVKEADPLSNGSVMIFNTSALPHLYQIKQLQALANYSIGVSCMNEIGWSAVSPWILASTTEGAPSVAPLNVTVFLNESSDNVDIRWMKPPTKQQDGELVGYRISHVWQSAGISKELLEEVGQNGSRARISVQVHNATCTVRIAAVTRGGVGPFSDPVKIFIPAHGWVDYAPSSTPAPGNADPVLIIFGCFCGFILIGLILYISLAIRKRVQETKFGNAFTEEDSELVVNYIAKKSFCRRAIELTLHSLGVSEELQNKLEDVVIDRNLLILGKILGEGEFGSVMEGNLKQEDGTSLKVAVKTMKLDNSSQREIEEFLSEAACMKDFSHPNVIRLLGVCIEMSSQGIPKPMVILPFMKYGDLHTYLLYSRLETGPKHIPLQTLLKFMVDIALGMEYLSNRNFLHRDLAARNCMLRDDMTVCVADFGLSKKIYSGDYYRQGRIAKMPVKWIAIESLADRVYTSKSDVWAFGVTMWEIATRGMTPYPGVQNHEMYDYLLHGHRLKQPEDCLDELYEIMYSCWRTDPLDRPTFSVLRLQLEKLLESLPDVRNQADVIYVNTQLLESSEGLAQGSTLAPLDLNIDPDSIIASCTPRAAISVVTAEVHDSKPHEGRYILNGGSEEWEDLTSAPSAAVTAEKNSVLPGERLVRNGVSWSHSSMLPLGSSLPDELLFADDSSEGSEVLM
# Chain of Mitogen-activated protein kinase 6 (Homo sapiens) (Q16659 whole entry, the tested form may be a part): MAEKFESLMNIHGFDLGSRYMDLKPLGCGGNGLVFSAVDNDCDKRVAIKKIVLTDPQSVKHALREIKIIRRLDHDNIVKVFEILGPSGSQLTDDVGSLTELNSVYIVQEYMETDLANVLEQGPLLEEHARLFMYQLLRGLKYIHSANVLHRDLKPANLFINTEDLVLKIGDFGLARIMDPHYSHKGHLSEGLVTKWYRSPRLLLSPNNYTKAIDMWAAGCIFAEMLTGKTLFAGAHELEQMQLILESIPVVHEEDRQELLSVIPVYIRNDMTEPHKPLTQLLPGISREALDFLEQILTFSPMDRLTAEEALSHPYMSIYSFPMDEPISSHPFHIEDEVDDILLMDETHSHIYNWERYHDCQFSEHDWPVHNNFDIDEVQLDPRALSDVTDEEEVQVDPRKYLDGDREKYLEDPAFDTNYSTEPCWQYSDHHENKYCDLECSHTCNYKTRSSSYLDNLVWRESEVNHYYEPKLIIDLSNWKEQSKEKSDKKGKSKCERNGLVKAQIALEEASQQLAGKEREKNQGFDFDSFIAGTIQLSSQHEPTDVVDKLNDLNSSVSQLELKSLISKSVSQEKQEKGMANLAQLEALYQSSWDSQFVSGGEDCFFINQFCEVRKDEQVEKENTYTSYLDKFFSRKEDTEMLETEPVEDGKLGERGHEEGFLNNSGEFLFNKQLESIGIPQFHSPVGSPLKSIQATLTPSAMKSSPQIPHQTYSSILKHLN
# Chain of Myosin light chain kinase (Homo sapiens) (Q32MK0 whole entry, the tested form may be a part): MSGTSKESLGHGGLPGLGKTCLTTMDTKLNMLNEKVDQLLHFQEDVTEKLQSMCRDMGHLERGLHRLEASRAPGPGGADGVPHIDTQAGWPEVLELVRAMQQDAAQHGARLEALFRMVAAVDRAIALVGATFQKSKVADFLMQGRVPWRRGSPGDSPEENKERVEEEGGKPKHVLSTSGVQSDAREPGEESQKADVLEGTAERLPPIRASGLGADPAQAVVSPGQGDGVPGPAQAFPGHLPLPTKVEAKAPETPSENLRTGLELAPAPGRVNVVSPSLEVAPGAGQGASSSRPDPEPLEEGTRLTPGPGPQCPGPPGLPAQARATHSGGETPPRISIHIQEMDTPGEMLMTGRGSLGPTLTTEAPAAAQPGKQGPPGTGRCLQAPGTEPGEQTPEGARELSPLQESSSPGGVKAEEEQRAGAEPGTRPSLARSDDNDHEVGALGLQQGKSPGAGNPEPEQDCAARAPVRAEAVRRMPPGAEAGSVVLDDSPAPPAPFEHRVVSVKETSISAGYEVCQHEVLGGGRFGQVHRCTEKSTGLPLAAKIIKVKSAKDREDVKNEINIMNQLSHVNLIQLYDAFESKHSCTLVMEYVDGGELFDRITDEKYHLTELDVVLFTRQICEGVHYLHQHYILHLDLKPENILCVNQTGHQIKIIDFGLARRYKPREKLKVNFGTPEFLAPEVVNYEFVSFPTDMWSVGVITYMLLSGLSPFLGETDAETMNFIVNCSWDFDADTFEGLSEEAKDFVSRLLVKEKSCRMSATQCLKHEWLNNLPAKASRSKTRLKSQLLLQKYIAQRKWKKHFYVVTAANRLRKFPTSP
# Chain of Ephrin type-A receptor 7 (Homo sapiens) (Q15375 28-998 limits assumed): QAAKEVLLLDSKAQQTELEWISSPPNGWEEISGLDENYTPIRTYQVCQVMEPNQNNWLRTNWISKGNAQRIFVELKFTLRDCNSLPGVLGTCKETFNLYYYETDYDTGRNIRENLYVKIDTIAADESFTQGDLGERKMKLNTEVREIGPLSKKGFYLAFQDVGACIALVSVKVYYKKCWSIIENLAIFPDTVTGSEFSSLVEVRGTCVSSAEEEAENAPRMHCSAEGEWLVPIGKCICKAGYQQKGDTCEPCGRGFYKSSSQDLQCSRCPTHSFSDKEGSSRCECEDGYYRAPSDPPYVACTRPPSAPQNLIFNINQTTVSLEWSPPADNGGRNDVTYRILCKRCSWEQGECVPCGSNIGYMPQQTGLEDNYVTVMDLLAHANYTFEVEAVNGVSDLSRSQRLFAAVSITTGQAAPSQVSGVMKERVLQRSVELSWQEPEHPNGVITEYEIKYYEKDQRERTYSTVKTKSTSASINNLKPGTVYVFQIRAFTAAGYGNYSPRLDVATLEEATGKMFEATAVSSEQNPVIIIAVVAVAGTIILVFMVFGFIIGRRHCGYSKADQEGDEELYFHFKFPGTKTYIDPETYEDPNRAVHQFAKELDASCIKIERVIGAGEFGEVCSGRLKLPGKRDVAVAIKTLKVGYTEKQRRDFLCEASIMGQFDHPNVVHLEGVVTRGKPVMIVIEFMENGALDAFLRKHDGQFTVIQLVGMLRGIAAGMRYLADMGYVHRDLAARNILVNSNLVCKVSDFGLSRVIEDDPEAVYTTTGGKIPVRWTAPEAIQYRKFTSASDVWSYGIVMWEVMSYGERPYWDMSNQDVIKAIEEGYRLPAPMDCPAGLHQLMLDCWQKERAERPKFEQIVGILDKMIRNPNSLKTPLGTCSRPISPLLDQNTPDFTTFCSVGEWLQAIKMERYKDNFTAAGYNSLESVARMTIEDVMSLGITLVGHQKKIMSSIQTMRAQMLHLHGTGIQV
# Chain of Cyclin-dependent kinase 14 (Homo sapiens) (O94921 whole entry, the tested form may be a part): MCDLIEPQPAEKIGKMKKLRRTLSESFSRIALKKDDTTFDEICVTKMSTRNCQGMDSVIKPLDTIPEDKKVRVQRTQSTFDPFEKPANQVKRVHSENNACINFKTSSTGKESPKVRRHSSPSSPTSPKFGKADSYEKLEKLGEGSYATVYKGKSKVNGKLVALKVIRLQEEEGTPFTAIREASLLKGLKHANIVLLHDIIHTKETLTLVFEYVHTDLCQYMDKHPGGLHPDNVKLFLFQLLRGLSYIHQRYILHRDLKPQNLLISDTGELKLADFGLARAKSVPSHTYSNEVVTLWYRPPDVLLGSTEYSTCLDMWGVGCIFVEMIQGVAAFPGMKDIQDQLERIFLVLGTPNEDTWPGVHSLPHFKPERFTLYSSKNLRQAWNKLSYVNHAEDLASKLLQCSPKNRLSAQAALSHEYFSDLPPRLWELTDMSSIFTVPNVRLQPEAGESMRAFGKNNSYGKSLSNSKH
# Chain of Serine/threonine-protein kinase 3 (Homo sapiens) (Q13188 whole entry, the tested form may be a part): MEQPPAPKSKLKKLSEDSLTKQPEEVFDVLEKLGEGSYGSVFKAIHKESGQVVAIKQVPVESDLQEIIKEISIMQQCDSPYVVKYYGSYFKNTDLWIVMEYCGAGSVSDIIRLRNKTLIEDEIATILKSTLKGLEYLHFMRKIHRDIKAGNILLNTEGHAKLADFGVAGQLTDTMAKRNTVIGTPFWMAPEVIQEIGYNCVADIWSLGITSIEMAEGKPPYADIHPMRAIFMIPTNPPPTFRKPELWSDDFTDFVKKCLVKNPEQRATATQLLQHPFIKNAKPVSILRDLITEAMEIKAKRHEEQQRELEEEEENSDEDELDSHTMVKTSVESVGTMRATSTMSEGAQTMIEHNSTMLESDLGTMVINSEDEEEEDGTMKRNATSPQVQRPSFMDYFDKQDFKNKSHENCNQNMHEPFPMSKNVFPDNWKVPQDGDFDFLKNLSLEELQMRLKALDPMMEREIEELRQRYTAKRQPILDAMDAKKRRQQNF
smiles,measurement,setting,value
C=CC(=O)Nc1cc(Nc2ncc(Cl)c(Nc3ccccc3S(=O)(=O)C(C)C)n2)c(OC)cc1N(C)CCN(C)C,EC50,[1],820 nM
same,Activity,[2],2.9%
same,Activity,[3],0.9%
same,Activity,[4],48%
same,Activity,[5],68%
same,Activity,[6],68%
same,Activity,[7],94%
same,Activity,[8],1.6%
same,Activity,[9],2.5%
same,Activity,[10],14%
same,Activity,[11],73%
same,Activity,[12],3.2%
same,Activity,[13],2.7%
same,Activity,[14],100%
same,Activity,[15],86%
same,Activity,[16],56%
same,Activity,[17],83%
same,Activity,[18],100%
same,Activity,[19],93%
same,Activity,[20],72%
same,Activity,[21],93%
same,Activity,[22],3.3%
same,Activity,[23],66%
same,Activity,[24],13%
